Experimental data: ChEMBL document CHEMBL1649256, “Comparison of assessment of oxygen consumption, Etest, and CLSI M38-A2 broth microdilution methods for evaluation of the susceptibility of Aspergillus fumigatus to posaconazole” (2009)
≈ marks a conversion by molar mass, not a printed value.

Columns and labels:
Type in all cases: functional
Aspergillus fumigatus [1] = test: Antimicrobial activity against Aspergillus fumigatus isolate 43 by oxygen consumption method
Aspergillus fumigatus [2] = test: Antimicrobial activity against Aspergillus fumigatus isolate 29 after 48 hrs by Etest; settings: isolate 29, 48 h
Method in brief: (§1)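 Etest strips on RPMI 1640 agar with 2% glucose, pH 7.0, run per manufacturer's instructions. Incubated at 35°C; MIC read at 48 h.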

Aspergillus fumigatus [3] = test: Antimicrobial activity against Aspergillus fumigatus isolate 32 by CLSI M38-A2 broth microdilution method
Method in brief: (§2)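 CLSI M38-A2 broth microdilution with posaconazole. MIC taken as the lowest concentration with no visible growth at 48 h. C. parapsilosis ATCC 22019 and C. krusei ATCC 6258 were included as QC strains in every run.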

Aspergillus fumigatus [4] = test: Antimicrobial activity against Aspergillus fumigatus isolate 45 after 48 hrs by Etest; settings: isolate 45, 48 h
Aspergillus fumigatus [5] = test: Antimicrobial activity against Aspergillus fumigatus isolate 1 after 24 hrs by Etest; settings: isolate 1, 24 h
Method in brief: (§3)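 Posaconazole Etest strips placed on RPMI 1640 agar with 2% glucose, pH 7.0, and run per the strip maker's instructions. Incubation at 35°C, with the MIC read at 24 h and at 48 h.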

Aspergillus fumigatus [6] = test: Antimicrobial activity against Aspergillus fumigatus isolate 3 after 48 hrs by Etest; settings: isolate 3, 48 h; method in brief: as §1
Aspergillus fumigatus [7] = test: Antimicrobial activity against Aspergillus fumigatus isolate 21 by oxygen consumption method
Method in brief: (§4)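 Conidial suspension in RPMI 1640 broth, 1.5 ml, with two drug concentrations (0.25 and 2 μg/ml). Tubes agitated 12 h at 37°C in a biological oxygen monitor. Available oxygen monitored continuously and quantified to assign the MIC.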

Aspergillus fumigatus [8] = test: Antimicrobial activity against Aspergillus fumigatus isolate 35 by CLSI M38-A2 broth microdilution method; method in brief: as §2
Aspergillus fumigatus [9] = test: Antimicrobial activity against Aspergillus fumigatus isolate 9 by oxygen consumption method
Aspergillus fumigatus [10] = test: Antimicrobial activity against Aspergillus fumigatus isolate 17 after 48 hrs by Etest; settings: isolate 17, 48 h; method in brief: as §3
Aspergillus fumigatus [11] = test: Antimicrobial activity against Aspergillus fumigatus isolate 47 by oxygen consumption method
Aspergillus fumigatus [12] = test: Antimicrobial activity against Aspergillus fumigatus isolate 26 after 48 hrs by Etest; settings: isolate 26, 48 h; method in brief: as §1
Aspergillus fumigatus [13] = test: Antimicrobial activity against Aspergillus fumigatus isolate 47 after 48 hrs by Etest; settings: isolate 47, 48 h
Aspergillus fumigatus [14] = test: Antimicrobial activity against Aspergillus fumigatus isolate 9 after 48 hrs by Etest; settings: isolate 9, 48 h
Aspergillus fumigatus [15] = test: Antimicrobial activity against Aspergillus fumigatus isolate 39 after 24 hrs by Etest; settings: isolate 39, 24 h
Method in brief: (§5)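 Posaconazole Etest strips on RPMI 1640 agar with 2% glucose, pH 7.0, run per the strip maker's instructions. Incubated at 35°C. MIC read at 24 h and at 48 h, matching the time in each line.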

Aspergillus fumigatus [16] = test: Antimicrobial activity against Aspergillus fumigatus isolate 25 after 48 hrs by Etest; settings: isolate 25, 48 h; method in brief: as §1
Aspergillus fumigatus [17] = test: Antimicrobial activity against Aspergillus fumigatus isolate 10 by oxygen consumption method
Method in brief: (§6)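 Conidial suspension in RPMI 1640 broth with posaconazole at 0.25 and 2 μg/ml. Tubes agitated 12 h at 37°C in a biological oxygen monitor. Available oxygen was monitored continuously, and the MIC was assigned from the oxygen quantification.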

Aspergillus fumigatus [18] = test: Antimicrobial activity against Aspergillus fumigatus isolate 1 by oxygen consumption method; method in brief: as §6
Aspergillus fumigatus [19] = test: Antimicrobial activity against Aspergillus fumigatus isolate 33 by CLSI M38-A2 broth microdilution method; method in brief: as §2
Aspergillus fumigatus [20] = test: Antimicrobial activity against Aspergillus fumigatus isolate 28 by oxygen consumption method; method in brief: as §4
Aspergillus fumigatus [21] = test: Antimicrobial activity against Aspergillus fumigatus isolate 3 after 24 hrs by Etest; settings: isolate 3, 24 h
Method in brief: (§7)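 Etest strips on RPMI 1640 agar with 2% glucose, pH 7.0, run per manufacturer's instructions. Incubated at 35°C; MIC read at 24 h.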

Aspergillus fumigatus [22] = test: Antimicrobial activity against Aspergillus fumigatus isolate 5 after 24 hrs by Etest; settings: isolate 5, 24 h
Aspergillus fumigatus [23] = test: Antimicrobial activity against Aspergillus fumigatus isolate 13 after 48 hrs by Etest; settings: isolate 13, 48 h; method in brief: as §3
Aspergillus fumigatus [24] = test: Antimicrobial activity against Aspergillus fumigatus isolate 17 by oxygen consumption method; method in brief: as §6
Aspergillus fumigatus [25] = test: Antimicrobial activity against Aspergillus fumigatus isolate 5 by CLSI M38-A2 broth microdilution method
Aspergillus fumigatus [26] = test: Antimicrobial activity against Aspergillus fumigatus isolate 46 by CLSI M38-A2 broth microdilution method
Aspergillus fumigatus [27] = test: Antimicrobial activity against Aspergillus fumigatus isolate 34 by oxygen consumption method
Method in brief: (§8)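 Conidial suspension in RPMI 1640 broth, tested at two posaconazole levels (0.25 and 2 μg/ml). Agitated for 12 h at 37°C in a biological oxygen monitor. MIC derived from continuous monitoring and quantification of the available oxygen.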

Aspergillus fumigatus [28] = test: Antimicrobial activity against Aspergillus fumigatus isolate 24 by oxygen consumption method; method in brief: as §4
Aspergillus fumigatus [29] = test: Antimicrobial activity against Aspergillus fumigatus isolate 46 by oxygen consumption method
Aspergillus fumigatus [30] = test: Antimicrobial activity against Aspergillus fumigatus isolate 38 by oxygen consumption method; method in brief: as §8
Aspergillus fumigatus [31] = test: Antimicrobial activity against Aspergillus fumigatus isolate 45 after 24 hrs by Etest; settings: isolate 45, 24 h
Aspergillus fumigatus [32] = test: Antimicrobial activity against Aspergillus fumigatus isolate 40 after 24 hrs by Etest; settings: isolate 40, 24 h; method in brief: as §5
Aspergillus fumigatus [33] = test: Antimicrobial activity against Aspergillus fumigatus isolate 1 by CLSI M38-A2 broth microdilution method
Method in brief: (§9)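 Posaconazole broth microdilution follows CLSI M38-A2. The MIC is the lowest concentration with no visible growth at 48 h. Candida parapsilosis ATCC 22019 and Candida krusei ATCC 6258 were included as QC strains in every run.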

Aspergillus fumigatus [34] = test: Antimicrobial activity against Aspergillus fumigatus isolate 42 after 24 hrs by Etest; settings: isolate 42, 24 h; method in brief: as §5
Aspergillus fumigatus [35] = test: Antimicrobial activity against Aspergillus fumigatus isolate 37 by oxygen consumption method; method in brief: as §8
Aspergillus fumigatus [36] = test: Antimicrobial activity against Aspergillus fumigatus isolate 31 by oxygen consumption method; method in brief: as §4
Aspergillus fumigatus [37] = test: Antimicrobial activity against Aspergillus fumigatus isolate 5 after 48 hrs by Etest; settings: isolate 5, 48 h
Aspergillus fumigatus [38] = test: Antimicrobial activity against Aspergillus fumigatus isolate 31 after 24 hrs by Etest; settings: isolate 31, 24 h; method in brief: as §7
Aspergillus fumigatus [39] = test: Antimicrobial activity against Aspergillus fumigatus isolate 26 after 24 hrs by Etest; settings: isolate 26, 24 h; method in brief: as §7
Aspergillus fumigatus [40] = test: Antimicrobial activity against Aspergillus fumigatus isolate 40 by oxygen consumption method; method in brief: as §8
Aspergillus fumigatus [41] = test: Antimicrobial activity against Aspergillus fumigatus isolate 37 after 24 hrs by Etest; settings: isolate 37, 24 h; method in brief: as §5
Aspergillus fumigatus [42] = test: Antimicrobial activity against Aspergillus fumigatus isolate 16 by CLSI M38-A2 broth microdilution method; method in brief: as §9
Aspergillus fumigatus [43] = test: Antimicrobial activity against Aspergillus fumigatus isolate 1 after 48 hrs by Etest; settings: isolate 1, 48 h; method in brief: as §3
Aspergillus fumigatus [44] = test: Antimicrobial activity against Aspergillus fumigatus isolate 3 by CLSI M38-A2 broth microdilution method
Method in brief: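 Reference broth microdilution per CLSI M38-A2. MIC read as absence of visible growth at 48 h. C. parapsilosis ATCC 22019 and C. krusei ATCC 6258 QC strains run in each test session.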

Aspergillus fumigatus [45] = test: Antimicrobial activity against Aspergillus fumigatus isolate 22 after 24 hrs by Etest; settings: isolate 22, 24 h; method in brief: as §7
Aspergillus fumigatus [46] = test: Antimicrobial activity against Aspergillus fumigatus isolate 12 by oxygen consumption method; method in brief: as §6

Which MIC (Aspergillus fumigatus [1]) does the source give for CC[C@@H]([C@H](C)O)n1ncn(-c2ccc(N3CCN(c4ccc(OC[C@@H]5CO[C@@](Cn6cncn6)(c6ccc(F)cc6F)C5)cc4)CC3)cc2)c1=O [POSACONAZOLE] here?
Its MIC is at most 0.25 µg/mL.

What about the MIC (Aspergillus fumigatus [2]) of the same molecule?
The MIC was 0.25 µg/mL (≈ 0.357 µM).

And the MIC (Aspergillus fumigatus [3])?
Its MIC is 0.125 µg/mL (≈ 0.178 µM).

And the MIC (Aspergillus fumigatus [4])?
The MIC was 0.125 µg/mL (≈ 0.178 µM).

What about the MIC (Aspergillus fumigatus [5]) of the same molecule?
Its MIC is 8 µg/mL (≈ 11.4 µM).

And the MIC (Aspergillus fumigatus [6])?
Its MIC is 2 µg/mL (≈ 2.85 µM).

And the MIC (Aspergillus fumigatus [7])?
The MIC was at most 0.25 µg/mL.

And the MIC (Aspergillus fumigatus [8])?
Its MIC is 0.125 µg/mL (≈ 0.178 µM).

What about the MIC (Aspergillus fumigatus [9]) of the same molecule?
Its MIC is at most 0.25 µg/mL.

What about the MIC (Aspergillus fumigatus [10]) of the same molecule?
Its MIC is 0.25 µg/mL (≈ 0.357 µM).

What about the MIC (Aspergillus fumigatus [11]) of the same molecule?
Its MIC is at most 0.25 µg/mL.

And the MIC (Aspergillus fumigatus [12])?
Its MIC is 0.25 µg/mL (≈ 0.357 µM).

What about the MIC (Aspergillus fumigatus [13]) of the same molecule?
The MIC was at most 0.03 µg/mL.

What about the MIC (Aspergillus fumigatus [14]) of the same molecule?
The MIC was 0.5 µg/mL (≈ 0.713 µM).

And the MIC (Aspergillus fumigatus [15])?
The MIC was 1 µg/mL (≈ 1.43 µM).

And the MIC (Aspergillus fumigatus [16])?
The MIC was 0.25 µg/mL (≈ 0.357 µM).

And the MIC (Aspergillus fumigatus [17])?
Its MIC is at most 0.25 µg/mL.

What about the MIC (Aspergillus fumigatus [18]) of the same molecule?
Its MIC is at least 0.5 µg/mL.

And the MIC (Aspergillus fumigatus [19])?
Its MIC is 0.125 µg/mL (≈ 0.178 µM).

And the MIC (Aspergillus fumigatus [20])?
Its MIC is at most 0.25 µg/mL.

What about the MIC (Aspergillus fumigatus [21]) of the same molecule?
Its MIC is 1 µg/mL (≈ 1.43 µM).

And the MIC (Aspergillus fumigatus [22])?
The MIC was 4 µg/mL (≈ 5.71 µM).

What about the MIC (Aspergillus fumigatus [23]) of the same molecule?
Its MIC is 0.25 µg/mL (≈ 0.357 µM).

And the MIC (Aspergillus fumigatus [24])?
Its MIC is at most 0.25 µg/mL.

What about the MIC (Aspergillus fumigatus [25]) of the same molecule?
The MIC was 1 µg/mL (≈ 1.43 µM).

And the MIC (Aspergillus fumigatus [26])?
Its MIC is 0.125 µg/mL (≈ 0.178 µM).

And the MIC (Aspergillus fumigatus [27])?
The MIC was at most 0.25 µg/mL.

And the MIC (Aspergillus fumigatus [28])?
The MIC was at most 0.25 µg/mL.

What about the MIC (Aspergillus fumigatus [29]) of the same molecule?
Its MIC is at most 0.25 µg/mL.

What about the MIC (Aspergillus fumigatus [30]) of the same molecule?
The MIC was at most 0.25 µg/mL.

And the MIC (Aspergillus fumigatus [31])?
Its MIC is 0.125 µg/mL (≈ 0.178 µM).

What about the MIC (Aspergillus fumigatus [32]) of the same molecule?
Its MIC is 0.125 µg/mL (≈ 0.178 µM).

What about the MIC (Aspergillus fumigatus [33]) of the same molecule?
Its MIC is 1 µg/mL (≈ 1.43 µM).

What about the MIC (Aspergillus fumigatus [34]) of the same molecule?
Its MIC is 0.06 µg/mL (≈ 0.0856 µM).

What about the MIC (Aspergillus fumigatus [35]) of the same molecule?
Its MIC is at most 0.25 µg/mL.

What about the MIC (Aspergillus fumigatus [36]) of the same molecule?
The MIC was at most 0.25 µg/mL.

And the MIC (Aspergillus fumigatus [37])?
The MIC was over 16 µg/mL.

And the MIC (Aspergillus fumigatus [38])?
Its MIC is 0.06 µg/mL (≈ 0.0856 µM).

What about the MIC (Aspergillus fumigatus [39]) of the same molecule?
The MIC was 0.25 µg/mL (≈ 0.357 µM).

What about the MIC (Aspergillus fumigatus [40]) of the same molecule?
Its MIC is at most 0.25 µg/mL.

And the MIC (Aspergillus fumigatus [41])?
Its MIC is 0.05 µg/mL (≈ 0.0713 µM).

And the MIC (Aspergillus fumigatus [42])?
The MIC was 0.125 µg/mL (≈ 0.178 µM).

And the MIC (Aspergillus fumigatus [43])?
Its MIC is 8 µg/mL (≈ 11.4 µM).

What about the MIC (Aspergillus fumigatus [44]) of the same molecule?
The MIC was 1 µg/mL (≈ 1.43 µM).

And the MIC (Aspergillus fumigatus [45])?
The MIC was 0.25 µg/mL (≈ 0.357 µM).

What about the MIC (Aspergillus fumigatus [46]) of the same molecule?
The MIC was at most 0.25 µg/mL.
